{"source": "ChEMBL document CHEMBL4196006", "about": "“Aryl thiosemicarbazones for the treatment of trypanosomatidic infections” (Eur J Med Chem, 2018)", "key": {"[1]": {"test": "Cytotoxicity against human THP1 cells assessed as viable cells at 100 uM after 72 hrs by MTT assay relative to control", "type": "cell-based, THP-1", "conditions": "read-out: Activity", "in_short": "(§1)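 THP-1-derived macrophages exposed to compounds for 72 h, tested at 100 μM or in dose-response; viability read by MTT colorimetric assay.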"}, "Trypanosoma brucei [2]": {"system": "Trypanosoma brucei", "test": "Potentiation of methotrexate-induced antitrypanosomal activity against Trypanosoma brucei Lister 427 bloodstream form at 10 uM after 72 hrs by resazurin dye-based assay", "type": "functional"}, "[3]": {"test": "Cytotoxicity against human 786-O cells assessed as inhibition of mitochondrial viability at 10 uM after 6 hrs by CMXRos staining based assay relative to control", "type": "cell-based, 786-0", "conditions": "read-out: INH", "in_short": "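Mitochondrial toxicity monitored by MitoTracker Red CMXRos uptake and high-content imaging; compound at 10 μM, triplicate.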"}, "WI-38": {"system": "WI-38", "test": "Cytotoxicity against human WI38 cells assessed as growth inhibition at 10 uM after 48 hrs by CellTiter-Glo assay relative to control; values are per cent of control", "conditions": "wi-38, 48 h, 10 µM"}, "[4]": {"target": "T1, Pteridine reductase, putative (Trypanosoma brucei) (UniProt Q581W1)", "T1 sequence (whole entry)": "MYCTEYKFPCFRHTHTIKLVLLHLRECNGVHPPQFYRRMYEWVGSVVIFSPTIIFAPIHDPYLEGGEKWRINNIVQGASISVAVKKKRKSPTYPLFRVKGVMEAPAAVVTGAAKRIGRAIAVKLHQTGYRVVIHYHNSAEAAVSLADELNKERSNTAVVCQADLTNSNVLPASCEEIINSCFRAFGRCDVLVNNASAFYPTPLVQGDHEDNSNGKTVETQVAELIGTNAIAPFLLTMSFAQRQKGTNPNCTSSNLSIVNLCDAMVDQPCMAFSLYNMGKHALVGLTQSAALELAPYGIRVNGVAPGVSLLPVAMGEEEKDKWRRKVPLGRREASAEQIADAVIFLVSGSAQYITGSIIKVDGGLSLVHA", "test": "Inhibition of Trypanosoma brucei PTR1 at 50 uM using H2B as substrate in presence of NADPH by photometric analysis relative to control"}, "Trypanosoma brucei [5]": {"system": "Trypanosoma brucei", "test": "Antitrypanosomal activity against Trypanosoma brucei Lister 427 bloodstream form at 10 uM after 72 hrs by resazurin dye-based assay relative to control", "type": "functional"}, "CYP2D6": {"target": "CYP2D6 (Homo sapiens, UniProt P10635)", "sequence (P10635 whole entry)": "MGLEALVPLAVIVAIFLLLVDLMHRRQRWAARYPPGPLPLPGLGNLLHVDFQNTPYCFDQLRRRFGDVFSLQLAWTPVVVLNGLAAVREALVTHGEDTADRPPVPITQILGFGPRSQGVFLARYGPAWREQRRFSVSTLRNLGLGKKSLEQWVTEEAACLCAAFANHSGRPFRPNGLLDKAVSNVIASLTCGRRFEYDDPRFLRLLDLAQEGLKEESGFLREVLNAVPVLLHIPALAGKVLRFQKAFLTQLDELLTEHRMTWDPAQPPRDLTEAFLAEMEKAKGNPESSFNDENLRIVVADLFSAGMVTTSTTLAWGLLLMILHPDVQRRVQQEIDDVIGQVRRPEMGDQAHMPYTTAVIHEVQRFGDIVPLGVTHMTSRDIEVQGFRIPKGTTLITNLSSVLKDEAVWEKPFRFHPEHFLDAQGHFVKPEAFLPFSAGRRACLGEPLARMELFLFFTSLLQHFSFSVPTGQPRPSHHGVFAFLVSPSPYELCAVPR", "test": "Inhibition of human microsomal CYP2D6 expressed in baculovirus infected BTI-TN-5B1-4 cells at 10 uM incubated for 30 mins by luciferase assay relative to control", "type": "ADME", "in_short": "(§2)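 CYP1A2, 2C9, 2C19, 2D6 and 3A4 in microsomes from baculovirus-infected insect cells, each with a P450-Glo luminogenic substrate. Inhibition read as loss of light; single-point at 10 μM, triplicate.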"}, "Aurora kinase B": {"target": "Aurora kinase B (Homo sapiens, UniProt Q96GD4)", "sequence (Q96GD4 whole entry)": "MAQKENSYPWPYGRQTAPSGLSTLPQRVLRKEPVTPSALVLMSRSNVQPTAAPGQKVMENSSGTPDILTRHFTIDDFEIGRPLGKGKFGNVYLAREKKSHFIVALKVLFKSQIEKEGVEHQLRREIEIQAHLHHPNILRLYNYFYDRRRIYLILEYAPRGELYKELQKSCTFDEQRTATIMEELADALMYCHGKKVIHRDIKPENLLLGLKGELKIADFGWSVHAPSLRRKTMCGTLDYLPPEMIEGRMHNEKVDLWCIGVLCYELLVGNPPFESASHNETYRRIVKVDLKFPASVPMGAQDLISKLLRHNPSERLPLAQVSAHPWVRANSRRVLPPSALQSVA", "test": "Inhibition of recombinant full-length human aurora B kinase expressed in baculovirus system at 10 uM using MBP as substrate incubated for 45 mins by ADP-glo kinase assay", "conditions": "probe MBP", "in_short": "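Aurora B activity measured as ADP formation via coupled luciferase ADP-Glo luminescence; single-point at 10 μM, triplicate.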"}, "Trypanosoma brucei [6]": {"system": "Trypanosoma brucei", "test": "Potentiation of methotrexate-induced antitrypanosomal activity against Trypanosoma brucei Lister 427 bloodstream form at 10 uM after 72 hrs by resazurin dye-based assay relative to control", "type": "functional"}, "CYP2C19": {"target": "CYP2C19 (Homo sapiens, UniProt P33261)", "sequence (P33261 whole entry)": "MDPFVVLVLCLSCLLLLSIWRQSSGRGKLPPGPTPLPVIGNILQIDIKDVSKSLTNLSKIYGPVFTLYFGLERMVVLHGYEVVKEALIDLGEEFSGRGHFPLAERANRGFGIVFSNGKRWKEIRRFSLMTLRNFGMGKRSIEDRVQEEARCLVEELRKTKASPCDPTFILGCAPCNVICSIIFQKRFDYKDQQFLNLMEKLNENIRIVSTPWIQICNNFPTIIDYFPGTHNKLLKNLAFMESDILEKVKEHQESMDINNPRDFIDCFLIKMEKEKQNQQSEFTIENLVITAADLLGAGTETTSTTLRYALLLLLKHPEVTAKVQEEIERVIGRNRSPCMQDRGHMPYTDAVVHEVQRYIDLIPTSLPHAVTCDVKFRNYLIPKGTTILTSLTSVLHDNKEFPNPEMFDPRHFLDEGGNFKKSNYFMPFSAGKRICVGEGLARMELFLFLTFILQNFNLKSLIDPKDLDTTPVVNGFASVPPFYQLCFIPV", "test": "Inhibition of human microsomal CYP2C19 expressed in baculovirus infected BTI-TN-5B1-4 cells at 10 uM incubated for 30 mins by luciferase assay relative to control", "type": "ADME", "in_short": "as §2"}, "Trypanosoma cruzi": {"system": "Trypanosoma cruzi", "test": "Antitrypanosomal activity against Trypanosoma cruzi amastigote form infected in human U2OS cells assessed as parasite growth inhibition at 50 uM after 72 hrs relative to control", "type": "functional", "conditions": "read-out: GI", "in_short": "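U2OS monolayers grown for 24 h, then infected with tissue-derived trypomastigotes of T. cruzi Y strain. Compounds were added 24 h after infection at 50 μM (single-point) or in dose-response, with 72 h exposure. Plates were fixed, stained and analysed by high-content imaging; activity was normalized to infected and non-infected controls. Means of at least two experiments; benznidazole as reference.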"}, "hERG (KCNH2)": {"target": "hERG (KCNH2) (Homo sapiens, UniProt Q12809)", "sequence (Q12809 whole entry)": "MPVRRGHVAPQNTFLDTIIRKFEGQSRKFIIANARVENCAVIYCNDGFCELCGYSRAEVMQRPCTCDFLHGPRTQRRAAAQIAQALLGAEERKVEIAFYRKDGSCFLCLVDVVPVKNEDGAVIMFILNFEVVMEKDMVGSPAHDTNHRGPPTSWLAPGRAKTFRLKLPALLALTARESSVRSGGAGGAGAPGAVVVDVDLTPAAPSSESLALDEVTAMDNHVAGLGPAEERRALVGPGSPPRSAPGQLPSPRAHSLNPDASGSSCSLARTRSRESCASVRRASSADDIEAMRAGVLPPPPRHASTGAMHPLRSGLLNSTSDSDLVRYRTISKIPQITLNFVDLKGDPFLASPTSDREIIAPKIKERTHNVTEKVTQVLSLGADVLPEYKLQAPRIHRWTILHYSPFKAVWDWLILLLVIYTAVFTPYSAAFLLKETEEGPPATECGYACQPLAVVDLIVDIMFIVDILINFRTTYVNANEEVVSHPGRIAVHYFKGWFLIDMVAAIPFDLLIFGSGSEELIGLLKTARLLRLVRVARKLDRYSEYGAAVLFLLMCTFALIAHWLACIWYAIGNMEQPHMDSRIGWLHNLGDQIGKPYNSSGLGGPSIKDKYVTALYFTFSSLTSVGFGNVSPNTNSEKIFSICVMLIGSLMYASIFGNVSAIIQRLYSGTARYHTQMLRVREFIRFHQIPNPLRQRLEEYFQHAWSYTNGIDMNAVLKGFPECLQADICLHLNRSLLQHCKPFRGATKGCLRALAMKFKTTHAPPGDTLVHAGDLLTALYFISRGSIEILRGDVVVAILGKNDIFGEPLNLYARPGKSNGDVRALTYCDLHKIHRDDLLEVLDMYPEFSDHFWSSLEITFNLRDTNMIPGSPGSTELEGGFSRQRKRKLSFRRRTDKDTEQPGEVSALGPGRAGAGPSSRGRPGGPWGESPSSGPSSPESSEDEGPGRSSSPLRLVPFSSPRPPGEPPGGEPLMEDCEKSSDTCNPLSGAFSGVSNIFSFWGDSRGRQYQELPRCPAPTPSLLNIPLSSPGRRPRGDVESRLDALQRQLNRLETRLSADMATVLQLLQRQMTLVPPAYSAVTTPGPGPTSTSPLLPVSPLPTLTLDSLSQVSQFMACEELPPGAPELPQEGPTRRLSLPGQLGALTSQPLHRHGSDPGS", "test": "Inhibition of human ERG at 10 uM incubated for 2 hrs by fluorescence polarisation assay relative to control"}, "[7]": {"test": "Cytotoxicity against human U2OS cells assessed as viable cells at 50 uM after 72 hrs by MTT assay relative to control", "type": "cell-based", "conditions": "read-out: Activity"}, "Trypanosoma brucei [8]": {"system": "Trypanosoma brucei", "test": "Antitrypanosomal activity against Trypanosoma brucei Lister 427 bloodstream form assessed as parasite growth inhibition at 50 uM after 72 hrs by SYBR Green assay relative to control", "type": "functional", "conditions": "Lister 427, 72 h, read-out: GI"}, "Leishmania infantum": {"system": "Leishmania infantum", "test": "Antileishmanial activity against Leishmania infantum amastigote form assessed as parasite growth inhibition at 50 uM after 72 hrs by steady-Glo reagent based assay relative to control", "type": "functional", "conditions": "read-out: GI", "in_short": "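Intramacrophage L. infantum amastigotes in THP-1-derived macrophages, tested at 50 μM or in dose-response. Plates held 72 h at 37 °C, 5% CO2. Medium was replaced by PBS, macrophages lysed, and parasites read by Steady-Glo luminescence. High-content imaging gave host cell number, infection ratio (infected/total cells) and parasites per infected cell. Values are means of at least two independent experiments.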"}, "CYP1A2": {"target": "T2, CYP1A2 (Homo sapiens, UniProt P05177)", "T2 sequence (P05177 whole entry)": "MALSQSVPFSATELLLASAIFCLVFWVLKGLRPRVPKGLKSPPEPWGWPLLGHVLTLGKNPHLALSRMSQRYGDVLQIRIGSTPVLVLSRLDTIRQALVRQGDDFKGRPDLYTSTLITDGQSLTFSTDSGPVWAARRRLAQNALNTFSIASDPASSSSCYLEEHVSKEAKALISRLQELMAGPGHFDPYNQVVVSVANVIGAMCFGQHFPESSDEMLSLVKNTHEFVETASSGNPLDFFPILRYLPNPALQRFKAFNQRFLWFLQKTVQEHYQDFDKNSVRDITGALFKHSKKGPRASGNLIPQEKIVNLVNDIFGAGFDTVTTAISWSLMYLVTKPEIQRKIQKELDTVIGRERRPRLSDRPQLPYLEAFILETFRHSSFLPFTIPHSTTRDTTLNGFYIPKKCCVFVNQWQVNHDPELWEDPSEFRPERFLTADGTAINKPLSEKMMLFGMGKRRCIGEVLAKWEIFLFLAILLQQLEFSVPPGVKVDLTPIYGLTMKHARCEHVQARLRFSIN", "test": "Inhibition of human microsomal CYP1A2 expressed in baculovirus infected BTI-TN-5B1-4 cells at 10 uM incubated for 30 mins by luciferase assay relative to control", "type": "ADME", "in_short": "as §2"}, "[9]": {"test": "Cytotoxicity against human A549 cells assessed as growth inhibition at 10 uM after 48 hrs by CellTiter-Glo assay relative to control; values are per cent of control", "conditions": "A549 cells"}, "CYP2C9": {"target": "CYP2C9 (Homo sapiens, UniProt P11712)", "sequence (P11712 whole entry)": "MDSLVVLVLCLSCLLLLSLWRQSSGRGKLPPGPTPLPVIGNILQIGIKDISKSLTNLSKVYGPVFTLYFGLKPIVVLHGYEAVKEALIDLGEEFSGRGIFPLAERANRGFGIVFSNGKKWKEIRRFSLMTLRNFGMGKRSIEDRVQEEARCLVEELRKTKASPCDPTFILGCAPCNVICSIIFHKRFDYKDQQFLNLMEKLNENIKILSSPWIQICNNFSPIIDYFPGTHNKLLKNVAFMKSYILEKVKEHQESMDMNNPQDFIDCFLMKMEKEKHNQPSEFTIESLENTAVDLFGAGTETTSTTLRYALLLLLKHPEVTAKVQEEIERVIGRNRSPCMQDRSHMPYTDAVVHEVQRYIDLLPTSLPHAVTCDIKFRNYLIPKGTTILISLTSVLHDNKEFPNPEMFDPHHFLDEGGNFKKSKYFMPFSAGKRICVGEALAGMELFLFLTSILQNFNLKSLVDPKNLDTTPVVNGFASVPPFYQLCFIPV", "test": "Inhibition of human microsomal CYP2C9 expressed in baculovirus infected BTI-TN-5B1-4 cells at 10 uM incubated for 30 mins by luciferase assay relative to control", "type": "ADME", "in_short": "as §2"}, "CYP3A4": {"target": "CYP3A4 (Homo sapiens, UniProt P08684)", "sequence (P08684 whole entry)": "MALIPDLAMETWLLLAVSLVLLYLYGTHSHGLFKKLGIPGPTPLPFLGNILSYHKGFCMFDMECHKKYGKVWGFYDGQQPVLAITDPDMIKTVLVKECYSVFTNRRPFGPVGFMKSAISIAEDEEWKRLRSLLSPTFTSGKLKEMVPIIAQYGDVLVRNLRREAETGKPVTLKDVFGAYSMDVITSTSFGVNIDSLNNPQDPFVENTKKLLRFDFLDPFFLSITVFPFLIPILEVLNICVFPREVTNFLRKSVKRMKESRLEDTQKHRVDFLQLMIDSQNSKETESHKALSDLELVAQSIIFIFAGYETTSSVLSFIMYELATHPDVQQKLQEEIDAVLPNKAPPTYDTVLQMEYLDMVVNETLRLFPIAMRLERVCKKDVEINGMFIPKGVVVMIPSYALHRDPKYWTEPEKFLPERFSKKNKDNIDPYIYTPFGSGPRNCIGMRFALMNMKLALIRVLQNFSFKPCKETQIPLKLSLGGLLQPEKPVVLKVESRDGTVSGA", "test": "Inhibition of human microsomal CYP3A4 expressed in baculovirus infected BTI-TN-5B1-4 cells at 10 uM incubated for 30 mins by luciferase assay relative to control", "type": "ADME", "in_short": "as §2"}, "[10]": {"target": "T3, Pteridine reductase 1 (Leishmania major) (UniProt Q01782)", "T3 sequence (whole entry)": "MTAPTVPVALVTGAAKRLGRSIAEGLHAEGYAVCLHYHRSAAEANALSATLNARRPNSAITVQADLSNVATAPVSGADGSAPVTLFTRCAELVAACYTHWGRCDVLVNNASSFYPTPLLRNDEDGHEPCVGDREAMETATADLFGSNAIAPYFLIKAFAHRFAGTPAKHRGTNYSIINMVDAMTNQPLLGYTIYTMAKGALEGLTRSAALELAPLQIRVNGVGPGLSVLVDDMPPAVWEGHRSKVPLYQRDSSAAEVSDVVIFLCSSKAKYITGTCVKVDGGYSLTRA", "test": "Inhibition of Leishmania major PTR1 at 50 uM using H2B as substrate in presence of NADPH by photometric analysis relative to control"}, "THP-1": {"system": "THP-1", "test": "Cytotoxicity against human THP1 cells assessed as decrease in viable cells after 72 hrs by MTT assay", "type": "cell-based", "conditions": "thp-1, 72 h", "in_short": "as §1"}, "Cytochrome P450 2C9": {"target": "Cytochrome P450 2C9 (Homo sapiens, UniProt P11712)", "sequence (P11712 whole entry)": "as the sequence (P11712 whole entry) above", "test": "Inhibition of human microsomal CYP2C9 expressed in baculovirus infected BTI-TN-5B1-4 cells incubated for 30 mins by luciferase assay"}, "U2OS": {"system": "U2OS", "test": "Cytotoxicity against human U2OS cells assessed as decrease in viable cells after 72 hrs by cell number count in anti-T. cruzi high content imaging assay", "conditions": "u2os, 72 h"}, "Cytochrome P450 3A4": {"target": "Cytochrome P450 3A4 (Homo sapiens, UniProt P08684)", "sequence (P08684 whole entry)": "as the sequence (P08684 whole entry) above", "test": "Inhibition of human microsomal CYP3A4 expressed in baculovirus infected BTI-TN-5B1-4 cells incubated for 30 mins by luciferase assay", "type": "ADME"}, "Trypanosoma brucei [11]": {"system": "Trypanosoma brucei", "test": "Antitrypanosomal activity against Trypanosoma brucei Lister 427 bloodstream form at 4 uM after 72 hrs by resazurin dye-based assay relative to control", "type": "functional"}}, "note": "Activity calls are given as the source filed them. The calls are words filed in the database; no cut-off is given here.", "data": [{"smiles": "CN(C)c1ccc(/C=N/N=C(/N)S)c2ccccc12", "values": [{"measurement": "viability at 72 h, 100 µM", "setting": "[1]", "result": 9.31, "unit": "%"}, {"measurement": "PF", "setting": "Trypanosoma brucei [2]", "result": 1.27}, {"measurement": "cytotoxicity at 6 h, 10 µM", "setting": "[3]", "result": -1.7, "unit": "%"}, {"measurement": "cell growth (% of control)", "setting": "WI-38", "result": 162.08, "unit": "%"}, {"measurement": "inhibition", "setting": "[4]", "result": "inactive"}, {"measurement": "Activity", "setting": "Trypanosoma brucei [5]", "result": 26.17, "unit": "%"}, {"measurement": "inhibition at 0.5 h, 10 µM", "setting": "CYP2D6", "result": 57.9, "unit": "%"}, {"measurement": "inhibition at 0.75 h, 10 µM", "setting": "Aurora kinase B", "result": 0.89, "unit": "%"}, {"measurement": "Activity", "setting": "Trypanosoma brucei [6]", "result": 63.83, "unit": "%"}, {"measurement": "inhibition at 0.5 h, 10 µM", "setting": "CYP2C19", "result": 21.7, "unit": "%"}, {"measurement": "inhibition of growth at 50 µM", "setting": "Trypanosoma cruzi", "result": 8.05, "unit": "%"}, {"measurement": "inhibition at 2 h, 10 µM", "setting": "hERG (KCNH2)", "result": 43, "unit": "%"}, {"measurement": "viability at 72 h, 50 µM", "setting": "[7]", "result": 99.5, "unit": "%"}, {"measurement": "inhibition of growth at 50 µM", "setting": "Trypanosoma brucei [8]", "result": 6.33, "unit": "%"}, {"measurement": "inhibition of growth at 50 µM", "setting": "Leishmania infantum", "result": 58.3, "unit": "%"}, {"measurement": "inhibition at 0.5 h, 10 µM", "setting": "CYP1A2", "result": 98.4, "unit": "%"}, {"measurement": "cell growth (% of control) at 48 h, 10 µM", "setting": "[9]", "result": 122, "unit": "%"}, {"measurement": "inhibition at 0.5 h, 10 µM", "setting": "CYP2C9", "result": 10, "unit": "%"}, {"measurement": "inhibition at 0.5 h, 10 µM", "setting": "CYP3A4", "result": 22.8, "unit": "%"}, {"measurement": "inhibition", "setting": "[10]", "result": 5.85, "unit": "%"}]}, {"smiles": "O=C(Cn1ccnc1[N+](=O)[O-])NCc1ccccc1", "note": "[BENZNIDAZOLE]", "values": [{"measurement": "CC50", "setting": "THP-1", "result": "Non-Toxic"}, {"measurement": "IC50", "setting": "Cytochrome P450 2C9", "result": "> 100", "unit": "µM"}, {"measurement": "CC50", "setting": "U2OS", "result": "Non-Toxic"}, {"measurement": "IC50", "setting": "Cytochrome P450 3A4", "result": 98.2, "unit": "µM"}]}, {"smiles": "CN(Cc1cnc2nc(N)nc(N)c2n1)c1ccc(C(=O)N[C@@H](CCC(=O)O)C(=O)O)cc1", "note": "[METHOTREXATE]", "values": [{"measurement": "Activity", "setting": "Trypanosoma brucei [11]", "result": 24.25, "unit": "%"}]}]}
